Only some compounds are listed: those with a hit (about 1.8% of all), similar ones and a draw of the others.
M5 PAM: CHRM5 positive allosteric modulation. P08912. CHO-K1 hM5, Fluo-8 calcium, ACh EC20 PAM; 0% = ACh EC20, 100% = ACh EC100. activation, % at 3 µM. 0.3% of 360,000 active;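 active = activation above the run cutoff, the mean activation of all test compounds plus 3 SD, cut at about 18% in these data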
Target sequence (P08912 whole entry, looked up): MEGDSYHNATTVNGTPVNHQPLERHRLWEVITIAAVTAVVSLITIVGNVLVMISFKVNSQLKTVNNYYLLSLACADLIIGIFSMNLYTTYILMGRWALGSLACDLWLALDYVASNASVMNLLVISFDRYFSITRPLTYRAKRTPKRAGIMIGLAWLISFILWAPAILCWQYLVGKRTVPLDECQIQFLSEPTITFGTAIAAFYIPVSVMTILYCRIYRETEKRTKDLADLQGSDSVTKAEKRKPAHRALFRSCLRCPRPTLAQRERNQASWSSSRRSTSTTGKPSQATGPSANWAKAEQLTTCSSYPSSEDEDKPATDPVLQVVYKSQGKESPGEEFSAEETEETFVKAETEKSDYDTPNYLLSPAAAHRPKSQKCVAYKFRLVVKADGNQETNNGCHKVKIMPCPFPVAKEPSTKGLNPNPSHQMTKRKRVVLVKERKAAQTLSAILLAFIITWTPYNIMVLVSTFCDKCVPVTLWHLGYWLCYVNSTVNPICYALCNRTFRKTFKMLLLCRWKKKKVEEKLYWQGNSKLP
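Assay system: CHO-K1 hM5 cells / Incubation: Fluo-8 loading 80 min at 37 °C plus 30 min room temperature / Technique: Fluo-8 calcium dye fluorescence, kinetic read / Repeats: single replicate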
M4 antag: antagonists of human muscarinic M4 receptor (CHRM4) | P08173 | CHO-hM4 cells, ACh EC80, Fluo-8 calcium fluorescence | inhibition, % at 3 µM | 0.73% of 360,000 active | AID 624125;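 active = inhibition above its plate's cutoff, the mean inhibition of sample wells plus 3 SD, cut at about 27% in these data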;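 note: 0% = acetylcholine EC80 with DMSO and 100% = DMSO without agonist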
M4 PAM: CHRM4 positive allosteric modulation; P08173; CHO-K1 hM4/Gqi5, Fluo-8 calcium fluorescence, ACh EC20; 0% = ACh EC20, 100% = maximal ACh; activation, % at 3 µM; 0.4% of 360,000 active;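 active = activation above its plate's cutoff, the mean activation of sample wells plus 3 SD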
CHRM5 agonist: CHRM5 agonism in calcium assay | 0.19% of 360,000 active | activation, % at 3 µM | CHO-K1 hM5 cells, Fluo-8 calcium fluorescence; 0% DMSO wells, 100% maximal acetylcholine response | P08912;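 active = activation above the run's mean over test compounds plus 3 SD, cut at about 23% in these data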;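 note: signal is peak over basal fluorescence ratio across the kinetic read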
CHRM4 agonist: CHRM4 agonism in calcium assay | CHO-K1 hM4/Gqi5, Fluo-8 calcium fluorescence; vehicle 0%, full acetylcholine response 100% | activation, % at 3 µM | 0.14% of 360,000 active | AID 624127;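 active = activation above the run mean over all test wells plus 3 SD, cut at about 32% in these data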;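 note: peak over basal fluorescence ratio per well then scaled between controls; 0% = DMSO wells and 100% = acetylcholine at EC100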
CHRM5 antagonist: blocks acetylcholine activation of human M5 receptor; P08912; CHO-hM5 cells, Fluo-8 calcium fluorescence, ACh EC80; 0.59% of 360,000 active; AID 624040; inhibition, % at 3 µM;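 active = inhibition above a per-plate cutoff, the mean of that plate's test compounds plus 3 SD, cut at about 27% in these data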;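 note: 0% = acetylcholine EC80 with DMSO and 100% = DMSO without agonist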
* marks the source's active call; other numbers are inactive results; ! = a repeat was not active.

`S=C(NCc1ccc(Cl)cc1)Nc1ccncc1` gave M5 PAM -15, M4 antag 16, M4 PAM -9, CHRM5 agonist 6, CHRM4 agonist 18 and CHRM5 antagonist 41*.
`C[C@H](CO)N1C[C@H](C)[C@@H](CN(C)S(=O)(=O)c2ccc(Cl)cc2)Oc2ccc(NS(=O)(=O)c3ccccc3)cc2CC1=O` gave M5 PAM 2, M4 antag -15, M4 PAM 9, CHRM5 agonist -4, CHRM4 agonist 3 and CHRM5 antagonist 10.
For C[C@H](CO)N1C[C@H](C)[C@@H](CN(C)C(=O)Nc2ccc3c(c2)OCO3)Oc2c(NC(=O)Nc3ccc(C(F)(F)F)cc3)cccc2C1=O the results were M5 PAM -35, M4 antag 30*, M4 PAM -7, CHRM5 agonist 7, CHRM4 agonist 31 and CHRM5 antagonist 17.
c1ccc(-c2cc(-c3nc4ccccc4[nH]3)c3ccccc3n2)cc1 was read as M5 PAM -18, M4 antag 24, M4 PAM -17, CHRM5 agonist 0, CHRM4 agonist 12 and CHRM5 antagonist 29*.
Screening CC(C)CCN1C(=O)c2ccccc2C1C(=O)NCc1cccnc1 (stereo unspecified) returned M5 PAM 3, M4 antag 10, M4 PAM 21*, CHRM5 agonist -8, CHRM4 agonist 2 and CHRM5 antagonist -9.
CC(C)(C)c1ccccc1NC(=O)NC1CCN(Cc2c(F)cccc2Cl)CC1 was read as M5 PAM 2, M4 antag 3, M4 PAM -1, CHRM5 agonist -3, CHRM4 agonist 1 and CHRM5 antagonist 4.
C=CCNC(=O)c1ccc(CN2CCC(Cc3ccccc3)CC2)cc1 was read as M5 PAM -19, M4 antag 28*, M4 PAM -16, CHRM5 agonist -23, CHRM4 agonist 2 and CHRM5 antagonist -6.
Cc1noc(NS(=O)(=O)c2ccc(NC(=O)/C=C/c3ccc(C(C)C)cc3)cc2)c1C was read as M5 PAM -2, M4 antag -3, M4 PAM 5, CHRM5 agonist -2, CHRM4 agonist 0 and CHRM5 antagonist 0.
`COc1ccccc1NC(=O)C1=C(C)NC(=O)NC1c1cc(C)cs1` (stereo unspecified) gave M5 PAM 2, M4 antag 0, M4 PAM 1, CHRM5 agonist 0, CHRM4 agonist 0 and CHRM5 antagonist -3.
CCCCn1c(N)c(N(CC(C)C)C(=O)c2cccc(S(=O)(=O)N3CCCCC3)c2)c(=O)[nH]c1=O was read as M5 PAM -3, M4 antag 5, M4 PAM 22*, CHRM5 agonist 0, CHRM4 agonist 0 and CHRM5 antagonist 8.
`CC(=O)c1c(C)[nH]c(C(=O)Nc2cccc(S(=O)(=O)N(C)c3ccccc3)c2)c1C` gave M5 PAM -21, M4 antag 3, M4 PAM -20, CHRM5 agonist 4, CHRM4 agonist 22 and CHRM5 antagonist 11.
Screening CCOC(=O)CC(NC(=O)c1ccco1)c1ccc(OC)cc1 (stereo unspecified) returned M5 PAM 21*, M4 antag -7, M4 PAM 6, CHRM5 agonist -4, CHRM4 agonist 0 and CHRM5 antagonist -2.
For C=CCSc1nnc2nc3c(nn12)c1cc(C)ccc1n3CC=C the results were M5 PAM 41*, M4 antag -21, M4 PAM 10, CHRM5 agonist -2, CHRM4 agonist 1 and CHRM5 antagonist -11.
C=CCN1C(=O)CSc2ccc(C(=O)NCc3cccs3)cc21 was read as M5 PAM 7, M4 antag 1, M4 PAM 8, CHRM5 agonist -4, CHRM4 agonist 4 and CHRM5 antagonist -2.
Screening CCOc1ccc(N(CC(=O)Nc2ccc(C)c(C)c2)S(C)(=O)=O)cc1 returned M5 PAM 14, M4 antag -11, M4 PAM 3, CHRM5 agonist 2, CHRM4 agonist 2 and CHRM5 antagonist -13.
CNC(C)C(=O)NC(C(=O)N1CCCC1C(=O)Nc1ccc2[nH]ccc2c1)C(C)C (stereo unspecified) was read as M5 PAM 5, M4 antag -11, M4 PAM 5, CHRM5 agonist -1, CHRM4 agonist 1 and CHRM5 antagonist -4.
For CC1CCN(C(=O)c2ccc(N3CCOCC3)c([N+](=O)[O-])c2)CC1 the results were M5 PAM 1, M4 antag -5, M4 PAM -4, CHRM5 agonist 5, CHRM4 agonist 2 and CHRM5 antagonist -2.
For O=C(NC1CC2CCCC(C1)N2C(=O)NCc1ccccc1)C1CC1 (stereo unspecified) the results were M5 PAM 3, M4 antag 32*, M4 PAM -9, CHRM5 agonist -5, CHRM4 agonist 0 and CHRM5 antagonist -1.
Screening CNCCCC12CCC(c3ccccc31)c1ccccc12 returned M5 PAM -18, M4 antag 28*!, M4 PAM -18, CHRM5 agonist 2, CHRM4 agonist 9 and CHRM5 antagonist 33*!.
COc1ccc(C(=O)C(C)[n+]2ccc(C)c3ccccc32)cc1[N+](=O)[O-] (stereo unspecified) was read as M5 PAM -13, M4 antag 27*, M4 PAM -14, CHRM5 agonist -9, CHRM4 agonist 4 and CHRM5 antagonist 4.
For CC1CCC(NS(=O)(=O)c2ccc(N3CCCC3=O)cc2)CC1 (stereo unspecified) the results were M5 PAM 14, M4 antag 32*, M4 PAM -13, CHRM5 agonist 8, CHRM4 agonist 31 and CHRM5 antagonist 17.
Screening Cc1nc2nc(C)c(NS(=O)(=O)c3ccc(Cl)cc3)c(=O)n2[nH]1 returned M5 PAM 3, M4 antag -3, M4 PAM 1, CHRM5 agonist 1, CHRM4 agonist 1 and CHRM5 antagonist 9.
CCCCn1c(N)c(N(CCC(C)C)C(=O)C2CC(=O)N(Cc3ccc(C)cc3)C2)c(=O)[nH]c1=O (stereo unspecified) was read as M5 PAM 3, M4 antag -11, M4 PAM 28*, CHRM5 agonist 1, CHRM4 agonist 1 and CHRM5 antagonist 3.
`COc1ccc(NC(=O)C2Cc3c(-c4ccc(NC(C)=O)cc4)ccnc3O2)cn1` (stereo unspecified) gave M5 PAM 0, M4 antag -7, M4 PAM 3, CHRM5 agonist 1, CHRM4 agonist 4 and CHRM5 antagonist 0.
`CC(C)c1nc(C(=O)N2CCCC(CCC(=O)N(C)CCc3ccccn3)C2)cs1` (stereo unspecified) gave M5 PAM 1, M4 antag -5, M4 PAM 7, CHRM5 agonist -1, CHRM4 agonist 1 and CHRM5 antagonist -2.

High-throughput results from PubChem.
